One series relates to Mus musculus. Nature of the series: Suppression of cardiac allograft rejection of C57BL/6 mouse to BALB/c mouse assessed as surviving days at 40 mg/kg, po treatment started from day of transplantation for 30 days by immunosuppressive assay. In kind it is functional.
Conditions: not given
An outline of the steps: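 Female mice aged 8-10 weeks and weighing 20-25 g. Donors were inbred C57BL/6 (H-2b) and recipients Balb/c (H-2d). Animals were randomly allocated and dosed by daily gavage in 30% 2-hydroxypropyl-β-cyclodextrin. […] Each graft was scored as surviving days, compared with vehicle by Student t test.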
Consider `Nc1nc(N2CCN(C(=O)COc3ccc(Cl)cc3)CC2)c2nc(-c3cccnc3)sc2n1`, for which the Survival is above 17 days.
Turning to `C/C=C/C[C@@H](C)[C@@H](O)[C@H]1C(=O)N[C@@H](CC)C(=O)N(C)CC(=O)N(C)[C@@H](CC(C)C)C(=O)N[C@@H](C(C)C)C(=O)N(C)[C@@H](CC(C)C)C(=O)N[C@@H](C)C(=O)N[C@H](C)C(=O)N(C)[C@@H](CC(C)C)C(=O)N(C)[C@@H](CC(C)C)C(=O)N(C)[C@@H](C(C)C)C(=O)N1C` [CYCLOSPORINE], the Survival was above 30 days.

For another series, the system named is Lymphocyte. As to the kind of experiment: Immunosuppressive activity in peripheral blood lymphocytes isolated from two individuals assessed as proliferation using [methyl-3H]thymidine by mixed lymphocyte reaction assay. In kind it is functional, cell-based. To be noted: Homo sapiens. An outline of the steps: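 Human PBMCs from heparinized blood of healthy donors, isolated over Lymphoprep, 1.6 × 10⁶ cells/mL in RPMI-1640 with 10% heat-inactivated FCS. Stimulators: RPMI1788 cells given 30 μg/mL mitomycin C, 20 min, 37 °C, washed, 0.6 × 10⁶ cells/mL. Cells mixed with diluted compound, 5 days at 37 °C in 5% CO₂. 1 μCi (methyl-³H)thymidine added for last 18 h; harvested, cpm counted. IC₅₀ from two independent experiments (mean).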
With `CCCCCc1nc2c(N3CCN(C(=O)COc4ccc(Cl)cc4)CC3)nc(N)nc2s1`, the IC50 (commonly the midpoint of a concentration-inhibition curve) amounted to 0.69 µM.
Still for that read-out and setting: to `Cc1ccc(NC(=O)N2CCN(c3nc(N)nc4sc(-c5ccc(F)cc5)nc34)CC2)cc1` belongs 0.7 µM.
On the same count and under the same terms, under `COc1ccc(OCC(=O)N2CCN(c3nc(N)nc4sc(-c5ccc(F)cc5)nc34)CC2)cc1` stands 0.04 µM; under `Nc1nc(N2CCN(C(=O)COc3ccc(F)cc3)CC2)c2nc(-c3ccc(F)cc3)sc2n1`, 0.07 µM.
Turning to `Nc1nc(N2CCN(C(=O)COc3ccc(Cl)cc3)CC2)c2nc(CCCCc3ccc(F)cc3)sc2n1`, the IC50 turned out to be 0.92 µM.
The same measure, in the same setting: to `CCCCCN1CCN(c2nc(N)nc3sc(-c4ccc(F)cc4)nc23)CC1` belongs above 10 µM; to `Nc1nc(N2CCNCC2)c2nc(-c3ccc(F)cc3)sc2n1`, 4.3 µM; to `Cc1ccc(-c2nc3c(N4CCN(C(=O)COc5ccc(Cl)cc5)CC4)nc(N)nc3s2)cc1`, 0.35 µM.
`Nc1nc(N2CCN(C(=O)COc3ccc(Cl)cc3)CC2)c2nc(-c3ccc(F)cc3)oc2n1`: the IC50 amounted to 3 µM.
With `COc1ccc(OCC(=O)N2CCN(c3nc(N)nc4sc(-c5cccnc5)nc34)CC2)cc1`, the IC50 was found to be 0.012 µM.
Turning to `Nc1nc(N2CCN(C(=O)COc3ccc(Cl)cc3)CC2)c2nc(-c3ccc(Cl)cc3)sc2n1`, the IC50 turned out to be 0.27 µM.
Still for that read-out and setting: to `Cc1cccc(N2CCN(c3nc(N)nc4sc(-c5ccc(F)cc5)nc34)CC2)c1` belongs above 10 µM; to `Nc1nc(N2CCN(C(=O)COc3ccc(Cl)cc3)CC2)c2nc(Cc3ccc(F)cc3)sc2n1`, 0.7 µM; to `Nc1nc(N2CCN(C(=O)COc3ccc(Cl)cc3)CC2)c2cc(-c3ccc(F)cc3)sc2n1`, 0.7 µM.
Still for that read-out and setting: under `Nc1nc(N2CCN(C(=O)OCc3ccccc3)CC2)c2nc(-c3ccc(F)cc3)sc2n1` stands 4.9 µM.
Same read-out and setting: under `Nc1nc(N2CCN(C(=O)COc3ccc(Cl)cc3)CC2)c2nc(-c3ccc(F)cc3)sc2n1` stands 0.49 µM; under `Nc1nc(N2CCN(C(=O)COc3ccccc3)CC2)c2nc(-c3ccc(F)cc3)sc2n1`, 0.09 µM.
As for `Nc1nc(N2CCN(C(=O)COc3ccc(Cl)cc3)CC2)c2nc(-c3ccccn3)sc2n1`, the IC50 is 0.23 µM.
The same measure, in the same setting: under `CC(C)(Oc1ccc(Cl)cc1)C(=O)N1CCN(c2nc(N)nc3sc(-c4ccc(F)cc4)nc23)CC1` stands above 10 µM; under `Nc1nc(N2CCN(C(=O)COc3ccc(Br)cc3)CC2)c2nc(-c3ccc(F)cc3)sc2n1`, 0.38 µM; under `Nc1nc(N2CCN(C(=O)COc3ccc(Cl)cc3)CC2)c2nc(-c3ccc(F)cc3)[nH]c2n1`, 0.8 µM.
In the case of `Nc1nc(N2CCN(Cc3ccccc3)CC2)c2nc(-c3ccc(F)cc3)sc2n1`, the IC50 is above 10 µM.
Still for that read-out and setting: under `Nc1nc(N2CCN(C(=O)COc3ccc(Cl)cc3)CC2)c2nc(-c3cccnc3)sc2n1` stands 0.05 µM.
`Cc1cccc(NC(=O)N2CCN(c3nc(N)nc4sc(-c5ccc(F)cc5)nc34)CC2)c1`: the IC50 came out at 0.3 µM.
The same measure, in the same setting: under `Nc1nc(N2CCN(C(=O)COc3ccc(Cl)cc3)CC2)c2sc(-c3ccc(F)cc3)nc2n1` stands above 10 µM; under `Nc1nc(N2CCN(S(=O)(=O)c3ccccc3)CC2)c2nc(-c3ccc(F)cc3)sc2n1`, above 10 µM; under `Nc1nc(N2CCN(C(=O)COc3ccc(F)cc3)CC2)c2nc(-c3cccnc3)sc2n1`, 0.012 µM.
For the compound `Nc1nc(N2CCN(C(=O)COc3ccc(Cl)cc3)CC2)c2nc(-c3ccncc3)sc2n1`, the IC50 came out at 0.04 µM.
Regarding `Nc1nc(N2CCN(C(=O)COc3ccc(Cl)cc3)CC2)c2nc(CCOc3ccc(F)cc3)sc2n1`, the IC50 amounted to 3.54 µM.
Same read-out and setting: to `CC(c1ccc(F)cc1)c1nc2c(N3CCN(C(=O)COc4ccc(Cl)cc4)CC3)nc(N)nc2s1` (centres undefined) belongs 4.38 µM.
The same measure, in the same setting: to `Nc1nc(N2CCN(C(=O)COc3ccc(Cl)cc3)CC2)c2nc(CCc3ccc(F)cc3)sc2n1` belongs 4.4 µM.

A further series relates to Mus musculus. Nature of the series: Toxicity in BALB/c mouse during cardiac allograft from C57BL/6 mouse at 40 mg/kg, po treatment started from day of transplantation for 30 days. It counts as organism-based. Set-up: dose 40 mg/kg, route oral. The following applies: in vivo, 720 h. A digest of the protocol:
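Female mice aged 8-10 weeks, 20-25 g: C57BL/6 (H-2^b) donors, Balb/c (H-2^d) recipients. Recipients randomized to groups. Dosing 40 (mg/kg)/day by daily gavage. Vehicle 30% 2-hydroxypropyl-β-cyclodextrin given alone to controls (n = 6). […] Graft survival recorded in days. Student t test against vehicle group.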
Take `Nc1nc(N2CCN(C(=O)COc3ccc(Cl)cc3)CC2)c2nc(-c3cccnc3)sc2n1`: the Activity entry is “Non-toxic”.

The values are drawn from ChEMBL document CHEMBL1649410, “Discovery of 7-N-piperazinylthiazolo[5,4-d]pyrimidine analogues as a novel class of immunosuppressive agents with in vivo biological activity” (J Med Chem, 2011).
